ChEMBL document CHEMBL1136016, “Synthesis, biological activity, and molecular modeling investigation of new pyrazolo[4,3-e]-1,2,4-triazolo[1,5-c]pyrimidine derivatives as human A(3) adenosine receptor antagonists” (J Med Chem, 2002)
One block for each compound: values may come before it.

Columns and labels:
[1] = target: Adenosine receptors; A2b & A3 (Homo sapiens) (UniProt P29275+P0DMS8); experiment: Selectivity ratio (h2B/hA3); format: protein assay
Adenosine receptor A3 [2] = target: T1, Adenosine receptor A3 (Homo sapiens, UniProt P0DMS8); experiment: biochemical
T1 sequence (P0DMS8 whole entry): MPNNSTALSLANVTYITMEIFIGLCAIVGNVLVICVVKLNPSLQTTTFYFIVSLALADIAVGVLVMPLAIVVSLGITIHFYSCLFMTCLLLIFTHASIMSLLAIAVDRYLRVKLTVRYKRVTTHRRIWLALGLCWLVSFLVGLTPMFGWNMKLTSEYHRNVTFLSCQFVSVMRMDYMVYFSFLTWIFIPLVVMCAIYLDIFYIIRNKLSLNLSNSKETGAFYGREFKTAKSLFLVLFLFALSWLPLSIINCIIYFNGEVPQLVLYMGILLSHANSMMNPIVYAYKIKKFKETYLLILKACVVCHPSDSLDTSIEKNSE

Adenosine receptor A2b [3] = target: T2, Adenosine receptor A2b (Homo sapiens, UniProt P29275); experiment: Displacement of [3H]DPCPX from human Adenosine A2B receptor expressed in HEK293 cells; range 89-116; format: cell-based
T2 sequence (P29275 whole entry): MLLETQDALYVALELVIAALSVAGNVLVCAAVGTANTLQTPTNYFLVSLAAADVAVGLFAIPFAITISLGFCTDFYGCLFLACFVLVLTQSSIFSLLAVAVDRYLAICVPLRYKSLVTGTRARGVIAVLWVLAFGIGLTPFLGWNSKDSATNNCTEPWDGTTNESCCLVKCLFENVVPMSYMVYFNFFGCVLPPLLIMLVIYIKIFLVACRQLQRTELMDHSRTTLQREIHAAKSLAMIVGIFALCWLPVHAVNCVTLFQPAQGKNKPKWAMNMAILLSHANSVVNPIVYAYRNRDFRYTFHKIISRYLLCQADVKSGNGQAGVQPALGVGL
Procedure, shortened: (§1)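 Membranes from HEK-293 cells with human recombinant A2B receptor. Incubation 60 min at 25 °C in 50 mM Tris HCl, 10 mM MgCl2, 1 mM EDTA, 0.1 mM benzamidine, pH 7.4, with 2 IU/mL adenosine deaminase and 40 nM [3H]DPCPX. At least six to eight test concentrations. Nonspecific binding defined with NECA. n = 3-6.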

Adenosine receptor A1 [4] = target: T3, Adenosine receptor A1 (Homo sapiens, UniProt P30542); experiment: Displacement of [3H]DPCPX from human Adenosine A1 receptor expressed in CHO cells; range 525-691; format: cell-based
T3 sequence (P30542 whole entry): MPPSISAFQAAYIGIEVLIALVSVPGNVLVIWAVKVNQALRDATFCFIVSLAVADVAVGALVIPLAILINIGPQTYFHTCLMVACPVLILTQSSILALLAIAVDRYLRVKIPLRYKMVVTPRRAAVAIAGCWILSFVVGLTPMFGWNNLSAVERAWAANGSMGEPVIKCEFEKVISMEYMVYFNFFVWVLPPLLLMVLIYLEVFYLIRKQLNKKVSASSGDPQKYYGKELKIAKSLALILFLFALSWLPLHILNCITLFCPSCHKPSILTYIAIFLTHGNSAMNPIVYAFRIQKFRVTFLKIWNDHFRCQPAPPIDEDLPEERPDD

Adenosine receptor A2a [5] = target: T4, Adenosine receptor A2a (Homo sapiens, UniProt P29274); experiment: Displacement of [3H]SCH-58261 from human Adenosine A2A receptor expressed in HEK293 cells; range 312-515; format: cell-based
T4 sequence (P29274 whole entry): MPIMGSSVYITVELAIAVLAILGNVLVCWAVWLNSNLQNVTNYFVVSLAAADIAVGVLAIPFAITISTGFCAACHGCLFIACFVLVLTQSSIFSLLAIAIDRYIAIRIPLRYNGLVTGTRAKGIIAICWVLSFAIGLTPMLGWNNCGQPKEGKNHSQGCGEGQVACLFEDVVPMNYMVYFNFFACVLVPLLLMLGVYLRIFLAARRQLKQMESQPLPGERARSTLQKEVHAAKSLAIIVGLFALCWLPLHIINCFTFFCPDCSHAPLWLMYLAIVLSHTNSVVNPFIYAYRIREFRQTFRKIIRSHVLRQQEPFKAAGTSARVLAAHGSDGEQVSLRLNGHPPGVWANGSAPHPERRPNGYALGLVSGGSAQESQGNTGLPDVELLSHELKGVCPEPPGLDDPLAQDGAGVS

[6] = target: Adenosine receptors; A1 & A3 (Homo sapiens) (UniProt P30542+P0DMS8); experiment: Selectivity ratio (hA1/hA3); format: protein assay
Adenosine receptor A1 [7] = target: T3, Adenosine receptor A1; experiment: Displacement of [3H]DPCPX from human Adenosine A1 receptor expressed in CHO cells; format: cell-based
Procedure, shortened: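 Human recombinant A1 receptor in CHO cell membranes, resuspended in 50 mM Tris HCl pH 7.4. Displacement run 120 min at 25 °C with 1 nM [3H]DPCPX, 50 µg protein per assay, and at least six to eight test concentrations. Nonspecific binding defined with CHA. Bound and free separated on glass-fiber filters; filter radioactivity counted. n = 3-6.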

Adenosine receptor A3 [8] = target: T1, Adenosine receptor A3; experiment: Displacement of [3H]MRE3008-F20 from human Adenosine A3 receptor expressed in HEK cells; range 31-50; format: cell-based, HEK293
Adenosine receptor A2a [9] = target: T4, Adenosine receptor A2a; experiment: Displacement of [3H]SCH-58261 from human Adenosine A2A receptor expressed in HEK293 cells; range 199-311; format: cell-based
Adenosine receptor A2b [10] = target: T2, Adenosine receptor A2b; experiment: Displacement of [3H]DPCPX binding at human Adenosine A2B receptor expressed in HEK293 cells; format: cell-based; procedure, shortened: as §1
Adenosine receptor A3 [11] = target: T1, Adenosine receptor A3; experiment: Inhibition of IB-MECA agonist-mediated cAMP production in membranes of CHO cells expressing human Adenosine A3 receptor; range 1.2-4.9; format: functional, cell-based
Procedure, shortened: (§2)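 Human A3-CHO membranes (in 50 mM Tris HCl, 10 mM MgCl2, 1 mM EDTA, pH 7.4) were preincubated for 10 min at 37 °C with 5 µM GTP, 0.5 mM Ro 20-1724 and 2.0 IU/mL adenosine deaminase. IB-MECA (100 nM) or antagonist was then added with 1 mM ATP and forskolin for 10 min. The reaction was stopped by 2 min boiling. cAMP was measured by [3H]cAMP competitive protein binding using beef adrenal binding protein, 150 min at 4 °C.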

Adenosine receptor A2b [12] = target: T2, Adenosine receptor A2b; experiment: Displacement of [3H]DPCPX from human Adenosine A2B receptor expressed in HEK293 cells; range 115-143; format: cell-based
Procedure, shortened: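 Competition binding on membranes of HEK-293 cells carrying recombinant human A2B receptor. Incubation 60 min at 25 °C in 50 mM Tris HCl pH 7.4 with 10 mM MgCl2, 1 mM EDTA, 0.1 mM benzamidine and 2 IU/mL adenosine deaminase. Radioligand 40 nM [3H]DPCPX, at least six to eight test concentrations. NECA defined nonspecific binding. Bound ligand separated on glass-fibre filters and counted; n = 3-6.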

Adenosine receptor A2a [13] = target: T4, Adenosine receptor A2a; experiment: Displacement of [3H]SCH-58261 from human Adenosine A2A receptor expressed in HEK293 cells; range 162-200; format: cell-based
Adenosine receptor A1 [14] = target: T3, Adenosine receptor A1; experiment: Displacement of [3H]DPCPX from human Adenosine A1 receptor expressed in CHO cells; range 351-526; format: cell-based
Procedure, shortened: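 Competition binding on membranes of CHO cells stably expressing human A1 receptor, resuspended in 50 mM Tris HCl pH 7.4. Incubation 120 min at 25 °C with 1 nM [3H]DPCPX, 50 µg protein per assay and at least six to eight test concentrations. CHA defined nonspecific binding. Bound ligand separated on glass-fibre filters and counted; n = 3-6.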

Adenosine receptor A3 [15] = target: T1, Adenosine receptor A3; experiment: Displacement of [3H]MRE3008-F20 from human Adenosine A3 receptor expressed in HEK cells; range 0.23-0.36; format: cell-based, HEK293
Adenosine receptor A2a [16] = target: T4, Adenosine receptor A2a; experiment: Displacement of [3H]SCH-58261 from human Adenosine A2A receptor expressed in HEK293 cells; range 300-414; format: cell-based
Adenosine receptor A3 [17] = target: T1, Adenosine receptor A3; experiment: Displacement of specific [3H]MRE3008-F20 binding at human Adenosine A3 receptor expressed in HEK cells; value ranges from 39-55; format: cell-based, HEK293
Adenosine receptor A2a [18] = target: T4, Adenosine receptor A2a; experiment: biochemical
Adenosine receptor A3 [19] = target: T1, Adenosine receptor A3; experiment: Displacement of [3H]MRE3008-F20 from human Adenosine A3 receptor expressed in HEK cells; range 0.13-0.20; format: cell-based, HEK293
Adenosine receptor A1 [20] = target: T3, Adenosine receptor A1; experiment: biochemical
Adenosine receptor A2b [21] = target: T2, Adenosine receptor A2b; experiment: biochemical
Adenosine receptor A3 [22] = target: T1, Adenosine receptor A3; experiment: Inhibition of IB-MECA agonist-mediated cAMP production in membranes of CHO cells expressing human Adenosine A3 receptor; format: functional, cell-based; procedure, shortened: as §2

SMILES: CCCCn1cc2c(nc(NC(=O)Cc3ccccc3)n3nc(-c4ccco4)nc23)n1
Ratio [1]: 91
Ki (Adenosine receptor A3 [2]): 1.11 nM
Ki (Adenosine receptor A2b [3]): 101 nM
Ki (Adenosine receptor A1 [4]): 602 nM
Ki (Adenosine receptor A2a [5]): 400 nM
Ratio [6]: 542

SMILES: CCn1cc2c(nc(NC(=O)Nc3ccc(S(=O)(=O)O)cc3)n3nc(-c4ccco4)nc23)n1
Ratio [1]: > 250
Ki (Adenosine receptor A1 [7]): > 10 µM
Ratio [6]: > 250
Ki (Adenosine receptor A3 [8]): 40 nM
Ki (Adenosine receptor A2a [9]): 249 nM
Ki (Adenosine receptor A2b [10]): > 10 µM

SMILES: CCCCn1cc2c(nc(NC(=O)Nc3ccc(S(=O)(=O)O)cc3)n3nc(-c4ccco4)nc23)n1
Ratio [1]: > 213
Ki (Adenosine receptor A1 [7]): > 10 µM
Ratio [6]: > 213
Ki (Adenosine receptor A2a [16]): 352 nM
Ki (Adenosine receptor A3 [17]): 47 nM
Ki (Adenosine receptor A2b [10]): > 10 µM

Further lines, results first:

Ratio [1]: 441
IC50 (Adenosine receptor A3 [11]): 2.4 nM
Ki (Adenosine receptor A2b [12]): 128 nM
Ki (Adenosine receptor A2a [13]): 180 nM
Ki (Adenosine receptor A1 [14]): 430 nM
Ratio [6]: 1480
Ki (Adenosine receptor A3 [15]): 0.29 nM
SMILES: Cn1cc2c(nc(NC(=O)Nc3ccc(Cl)cc3)n3nc(-c4ccco4)nc23)n1

Ratio [1]: 1390
Ki (Adenosine receptor A2a [18]): 381 nM
Ki (Adenosine receptor A3 [19]): 0.16 nM
Ratio [6]: 3710
Ki (Adenosine receptor A1 [20]): 594 nM
Ki (Adenosine receptor A2b [21]): 222 nM
IC50 (Adenosine receptor A3 [22]): 2 nM
SMILES: Cn1cc2c(nc(NC(=O)Nc3ccccc3)n3nc(-c4ccco4)nc23)n1
